In PMC9057999 (RSC Advances, 2020):
Where two headings read alike, the source gives them in different places.

Columns and labels:
[1] = tested on: Colo-205, PC-3, THP-1, A549 and fR-2 cells; assay: MTT cytotoxicity assay, statements on the whole cell line panel; type: cell-based; settings: Homo sapiens, 24 h, read-out: IC50 values (all tested cell lines)
Summary of the method: (§1)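 Human Colo-205, PC-3, THP-1 and A549 cancer cells and normal epithelial fR-2 cells were grown in RPMI-1640 or DMEM with 10% fetal calf serum, penicillin and streptomycin, at 37 °C in 5.0% CO2. After overnight attachment, cells were exposed to 0.07, 0.7, 7.0 and 70.0 μM test compound for 24 h, then to MTT (250 μg mL−1) for 3–4 h. OD was read at 570 nm. Growth (%) = test OD/untreated OD × 100. IC50 was taken from concentration–growth curves as the mean of triplicates.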

[2] = tested on: fR-2 cells; assay: MTT cytotoxicity assay, normal epithelial cell line; type: cell-based; settings: read-out: Normal (fR-2) IC50
Summary of the method: as §1

[3] = tested on: PC-3 cells; assay: MTT cytotoxicity assay, prostate; type: cell-based, human; settings: read-out: Prostate (PC-3) IC50
Summary of the method: as §1

[4] = tested on: Colo-205 cells; assay: MTT cytotoxicity assay, colon; type: cell-based, human; settings: read-out: Colon (Colo-205) IC50
Summary of the method: as §1

[5] = tested on: THP-1 cells; assay: MTT cytotoxicity assay, leukemia; type: cell-based, human; settings: read-out: Leukemia (THP-1) IC50
Summary of the method: as §1

[6] = tested on: A549 cells; assay: MTT cytotoxicity assay, lung; type: cell-based, human; settings: read-out: Lung (A549) IC50
Summary of the method: as §1

[7] = MTT, 24 h treatment, n = 3, mean ± SD

Row | Structure (SMILES) | IC50 [1] | IC50 ([2]; FR2, 24 h) | IC50 ([3]; Homo sapiens, PC-3, 24 h) | IC50 ([4]; Homo sapiens, COLO 205, 24 h) | IC50 ([5]; Homo sapiens, THP-1, 24 h) | IC50 ([6]; Homo sapiens, A549, 24 h) | IC50 [2, 7] | IC50 [3, 7] | IC50 [4, 7] | IC50 [5, 7] | IC50 [6, 7]
1 | CCOC(=O)C1=C(C)NC(=O)NC1C1=C(Cl)c2ccccc2CC1 (stereo not drawn) [Compound 12a, Ethyl-4-(1-chloro-3,4-dihydronaphthalen-2-yl)-6-methyl-2-oxo-1,2,3,4-tetrahydropyrimidine-5-carboxylate] | > 70 µM | > 70 µM | > 70 µM | > 70 µM | > 70 µM | > 70 µM |  |  |  |  | 
2 | CCCCC1NC(=O)NC(C)=C1C(=O)OCC (stereo not drawn) [Compound 7a, Ethyl 4-butyl-1,2,3,4-tetrahydro-6-methyl-2-oxopyrimidine-5-carboxylate] | > 70 µM | > 70 µM | > 70 µM | > 70 µM | > 70 µM | > 70 µM |  |  |  |  | 
3 | O=c1[nH]cc(F)c(=O)[nH]1 [5-Fluorouracil, reference compound] |  | 335 ± 3.8 µM |  | 33.9 ± 1.9 µM |  |  |  |  |  |  | 
4 | CCOC(=O)C1=C(C)NC(=O)NC1C=Cc1cccc(OC)c1OC (stereo not drawn) [Compound 17a, Ethyl 4-(2,3-dimethoxystyryl)-1,2,3,4-tetrahydro-6-methyl-2-oxopyrimidine-5-carboxylate] |  | > 70 µM | 47.9 ± 2.1 µM | 38.2 ± 1.4 µM | > 70 µM | 26.4 ± 1.1 µM |  |  |  |  | 
5 | CC(=O)O[C@H]1C(=O)[C@@]2(C)[C@H]([C@H](OC(=O)c3ccccc3)[C@]3(O)C[C@H](OC(=O)[C@H](O)[C@@H](NC(=O)c4ccccc4)c4ccccc4)C(C)=C1C3(C)C)[C@]1(OC(C)=O)CO[C@@H]1C[C@@H]2O [Paclitaxel, reference compound] |  |  | 0.048 ± 0.008 µM |  |  | 5.1 ± 0.4 µM |  |  |  |  | 
6 | CCOC(=O)C1=C(C)NC(=O)NC1/C=C\c1ccc2c(c1)CCC(C)(C)O2 (stereo not drawn) [Compound 15a, Ethyl-1,2,3,4-tetrahydro-6-methyl-4-((Z)-2-(2,2-dimethylchroman-6-yl)vinyl)-2-oxo-pyrimidine-5-carboxylate] |  | > 70 µM | > 70 µM | 27.3 ± 1.8 µM | > 70 µM | > 70 µM |  |  |  |  | 
7 | CCCC1NC(=O)NC(C)=C1C(=O)OCC (stereo not drawn) [Compound 6a, Ethyl 1,2,3,4-tetrahydro-6-methyl-2-oxo-4-propylpyrimidine-5-carboxylate] | > 70 µM | > 70 µM | > 70 µM | > 70 µM | > 70 µM | > 70 µM |  |  |  |  | 
8 | CCCCCC1NC(=O)NC(C)=C1C(=O)OCC (stereo not drawn) [Compound 8a] |  |  |  |  |  |  | 67.2 ± 1.5 µM | 22.2 ± 1.6 µM | 18.6 ± 1 µM | 43.8 ± 1.4 µM | 63.4 ± 1.1 µM
9 | CCOC(=O)C1=C(C)NC(=O)NC1/C(CC(=O)OC)=C(\Cl)c1ccc(OC)c(OC)c1 (stereo not drawn) [Compound 13a, Ethyl-4-((Z)-3-(methoxycarbonyl)-1-chloro-1-(3,4-dimethoxyphenyl)prop-1-en-2-yl)-1,2,3,4-tetrahydro-6-methyl-2-oxopyrimidine-5-carboxylate] |  | 67.6 ± 2.5 µM | 35.4 ± 2.2 µM | 59.4 ± 1.6 µM | 23.2 ± 1.4 µM | 30.3 ± 2.9 µM |  |  |  |  | 
10 | CCOC(=O)C1=C(C)NC(=O)NC1/C=C/c1ccc2c(c1)OCO2 (stereo not drawn) [Compound 20a, Ethyl-4-((E)-2-(benzo[d][1,3]dioxol-6-yl)vinyl)-1,2,3,4-tetrahydro-6-methyl-2-oxo pyrimidine-5-carboxylate] |  |  |  |  |  |  | 68.7 ± 1.1 µM | > 70 µM | 23.4 ± 1.4 µM | > 70 µM | > 70 µM
11 | COc1cccc2c1C(=O)c1c(O)c3c(c(O)c1C2=O)C[C@@](O)(C(=O)CO)C[C@@H]3O[C@H]1C[C@H](N)[C@H](O)[C@H](C)O1 [Doxorubicin, reference compound] |  |  |  |  | 0.018 ± 0.004 µM |  |  |  |  |  | 
12 | CCOC(=O)C1=C(C)NC(=O)NC1C=Cc1ccc(OC)cc1OC (stereo not drawn) [Compound 19a, Ethyl-4-(2,4-dimethoxystyryl)-1,2,3,4-tetrahydro-6-methyl-2-oxopyrimidine-5-carboxylate] |  | > 70 µM | > 70 µM | 33.7 ± 1.8 µM | > 70 µM | 47.8 ± 2.4 µM |  |  |  |  | 
13 | CCOC(=O)C1=C(C)NC(=O)NC1c1ccc2c(c1)OCO2 (stereo not drawn) [Compound 21a, Ethyl-4-(benzo[d][1,3]dioxol-6-yl)-1,2,3,4-tetrahydro-6-methyl-2-oxopyrimidine-5-carboxylate] |  | > 70 µM | > 70 µM | 48.1 ± 2.1 µM | > 70 µM | > 70 µM |  |  |  |  | 
14 | CCOC(=O)C1=C(C)NC(=O)NC1C(C)=CCc1cc2oc(=O)ccc2cc1OC (stereo not drawn) [Compound 5a, Ethyl 4-(4-(6-methoxy-2-oxo-2H-chromen-7-yl)but-2-en-2-yl)-6-methyl-2-oxo-1,2,3,4-tetrahydropyrimidine-5-carboxylate] |  | 68.8 ± 1.1 µM | 40.8 ± 1.7 µM | 37.6 ± 1.1 µM | 65.8 ± 1.4 µM | 67.8 ± 1.7 µM |  |  |  |  | 
15 | CCOC(=O)C1=C(C)NC(=O)NC1C1=Cc2ccccc2CC1 (stereo not drawn) [Compound 11a, Ethyl-4-(3,4-dihydronaphthalen-2-yl)-6-methyl-2-oxo-1,2,3,4-tetrahydropyrimidine-5-carboxylate] |  | > 70 µM | 29.3 ± 1.3 µM | > 70 µM | > 70 µM | > 70 µM |  |  |  |  | 
16 | CCOC(=O)C1=C(C)NC(=O)NC1C=Cc1cccc(O)c1 (stereo not drawn) [Compound 10a, Ethyl-4-(3-hydroxystyryl)-1,2,3,4-tetrahydro-6-methyl-2-oxopyrimidine-5-carboxylate] |  | > 70 µM | 29.4 ± 1.2 µM | > 70 µM | 42.1 ± 1.7 µM | > 70 µM |  |  |  |  | 
17 | CCOC(=O)C1=C(C)NC(=O)NC1c1ccc2c(c1)CCC(C)(C)O2 (stereo not drawn) [Compound 14a, Ethyl-1,2,3,4-tetrahydro-6-methyl-4-(2,2-dimethylchroman-6-yl)-2-oxo-pyrimidine-5-carboxylate] |  | > 70 µM | > 70 µM | > 70 µM | > 70 µM | > 70 µM |  |  |  |  | 
18 | CCCCCCC1NC(=O)NC(C)=C1C(=O)OCC (stereo not drawn) [Compound 9a, Ethyl-4-hexyl-1,2,3,4-tetrahydro-6-methyl-2-oxo-pyrimidine-5-carboxylate] | > 70 µM | > 70 µM | > 70 µM | > 70 µM | > 70 µM | > 70 µM |  |  |  |  | 
19 | CCOC(=O)C1=C(C)NC(=O)NC1C=Cc1cc(OC)c(OC)c(OC)c1 (stereo not drawn) [Compound 18a, Ethyl 4-(3,4,5-trimethoxystyryl)-1,2,3,4-tetrahydro-6-methyl-2-oxopyrimidine-5-carboxylate] | > 70 µM | > 70 µM | > 70 µM | > 70 µM | > 70 µM | > 70 µM |  |  |  |  | 
